Source: PubChem (several laboratories)
Most compounds without a hit are left out; they make up all but 2.1% or so of the library.
SF-1 act = activates the human nuclear receptor SF-1; Q13285; CHO-K1 Gal4-SF-1 LBD luciferase reporter; % increase over DMSO SF-1-specific signal; activation, % at 10 µM; actives 1.9% (n = 65,000); AID 522;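 active means activation above the mean activation of all tested compounds plus 3 SD, cut at about 50% in these data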
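Material: Transient Gal4-SF-1 LBD reporter, CHO-K1 | Input: 4,000 cells/well | Dosing: One dose, 10 µM compound, 1% DMSO | Incubation: 20 h compound treatment, 37 °C | Detection: SteadyLite luciferase luminescence | Evaluation: Percent activation relative to DMSO median and mock-transfected background | Benchmarks: DMSO-treated SF-1-transfected cells as negative, DMSO-treated mock-transfected cells lacking SF-1 as background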
CD11b adhes inh = blocks human CD11b/CD18 adhesion to fibrinogen | P05107+P11215 | K562 CD11b/CD18 adhesion to fibrinogen, ATPlite luminescence; Mn2+ added to activate the integrin | inhibition, % at 10 µM | actives 0.54% (n = 93,000);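 active means primary inhibition of 50% or more at 10 µM, then 40% or more on retest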
Target sequence (P05107 whole entry, looked up, other chains not shown): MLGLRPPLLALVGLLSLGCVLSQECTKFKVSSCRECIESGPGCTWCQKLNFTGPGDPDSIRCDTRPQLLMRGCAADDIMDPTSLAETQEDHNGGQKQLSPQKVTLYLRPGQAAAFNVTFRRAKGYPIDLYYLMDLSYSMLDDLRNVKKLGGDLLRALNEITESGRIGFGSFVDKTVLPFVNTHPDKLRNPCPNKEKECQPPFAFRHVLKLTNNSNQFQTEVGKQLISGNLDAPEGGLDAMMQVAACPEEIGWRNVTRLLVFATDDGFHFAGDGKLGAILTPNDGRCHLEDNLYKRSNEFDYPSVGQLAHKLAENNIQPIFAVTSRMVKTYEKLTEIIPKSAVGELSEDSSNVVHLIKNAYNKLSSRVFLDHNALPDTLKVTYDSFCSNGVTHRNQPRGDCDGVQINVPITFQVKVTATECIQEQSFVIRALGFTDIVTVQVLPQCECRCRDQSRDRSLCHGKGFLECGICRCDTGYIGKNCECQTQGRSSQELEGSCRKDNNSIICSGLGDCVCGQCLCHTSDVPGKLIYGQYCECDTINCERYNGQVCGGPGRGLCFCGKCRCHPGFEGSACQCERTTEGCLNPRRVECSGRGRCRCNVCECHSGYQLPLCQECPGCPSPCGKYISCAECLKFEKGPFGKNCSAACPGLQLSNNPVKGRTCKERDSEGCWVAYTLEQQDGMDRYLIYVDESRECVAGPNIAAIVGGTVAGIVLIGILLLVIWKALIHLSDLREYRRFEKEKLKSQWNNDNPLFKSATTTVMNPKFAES
TNAP act DEA = activators of human TNAP at intermediate phosphate acceptor; P05186; purified TNAP, CDP-star luminescence, 100 mM DEA, 30 min; stronger effect = higher value; scale: 0 levamisole-inhibited, 1 vehicle-only enzyme; activation factor at 20 µM; 64,000 tested, under 10 active; AID 813;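 active means activation factor of at least 2 at 20 µM, relative to controls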
RORA act = activates the human nuclear receptor RORA; CHO-K1 Gal4-RORA LBD luciferase reporter, luminescence; percent increase over mock-subtracted basal signal; actives 1.5% (n = 65,000); activation, % at 10 µM;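 active means activation above the mean of all tested compounds plus 3 SD, cut at about 49% in these data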
MT1-MMP txn act = activates MT1-MMP transcription; HT1080 MT1-MMP promoter luciferase reporter, luminescence, overnight; stronger effect = higher value; activation factor at 10 µM; actives 0.16% (n = 86,000);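 active means activation factor of at least 2 for MT1-MMP transcription at 10 µM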
Mac1 fbg enh = enhancers of human CD11b/CD18 binding to fibrinogen. P05107+P11215. K562 CD11b/CD18 adhesion to fibrinogen, ATPlite luminescence. activation, % at 10 µM. actives 0.07% (n = 93,000). AID 1499;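 active means 10 µM primary screen giving 50% or more activity, confirmed by 40% or more on retest at that dose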
Each line names hits and unclear results; the compound was inactive in the other large screens.

Cc1csc(NC(=O)c2cccs2)n1	SF-1 act 53 (no result: CD11b adhes inh)
COc1ccc(-c2cc(-c3cc(F)ccc3O)[nH]n2)cc1OC	MT1-MMP txn act 2.3 (no result: CD11b adhes inh, Mac1 fbg enh)
Cc1cc(NC(=O)c2ccc3c(c2)OCO3)no1	SF-1 act 60
OCc1cn(-c2ccccc2)nc1-c1ccc2c(c1)OCCO2	RORA act 73, MT1-MMP txn act 2.1
Cc1oc(-c2ccccc2)cc1C(=O)Nc1ccc2ccccc2c1	none (no result: SF-1 act, TNAP act DEA, RORA act)
C=CCNc1oc(-c2ccc(OC)cc2)nc1C#N	SF-1 act 57
CCOC(=O)C1CCN(S(=O)(=O)c2ccc(C(C)=O)cc2)CC1	none (no result: SF-1 act, CD11b adhes inh, TNAP act DEA, RORA act, Mac1 fbg enh)
Cn1c(NC(=O)c2cccnc2)nc2ccccc21	SF-1 act 52, RORA act 52
NC(=O)c1cc(Cc2ccccc2)sc1NC(=O)c1ccco1	SF-1 act 140, RORA act 80 (no result: CD11b adhes inh, Mac1 fbg enh)
O/N=C/c1cn(-c2ccccc2)nc1-c1ccc2c(c1)OCCO2	none (no result: SF-1 act, TNAP act DEA, RORA act)
CCN(CC)C(=S)NC(=O)c1ccc(Cl)cc1Cl	none (no result: SF-1 act, TNAP act DEA, RORA act, MT1-MMP txn act)
O=C(OC(C(=O)NC1CCCC1)c1ccccn1)c1cccs1 (centres undefined)	none (no result: SF-1 act, CD11b adhes inh, TNAP act DEA, RORA act, Mac1 fbg enh)
O=C(Nc1nc(=S)ss1)c1ccc(Cl)cc1Cl	CD11b adhes inh 114 (no result: SF-1 act, TNAP act DEA, RORA act)
Cc1occc1C(=O)Nc1cc(C(C)(C)C)on1	RORA act 64
CCC(C)c1ccc(NC(=O)c2cccnc2)cc1 (centres undefined)	SF-1 act 112, RORA act 93 (no result: CD11b adhes inh, Mac1 fbg enh)
COC(=O)CNC(=O)C1(CC(C)C)C=CCN1C(C)=O (centres undefined)	none (no result: SF-1 act, CD11b adhes inh, TNAP act DEA, RORA act, Mac1 fbg enh)
N#CCSc1nc2scc(-c3cccs3)c2c(=O)n1CCc1ccccc1	none
O=C(Nc1cnc2ccccc2c1)c1cccnc1	SF-1 act 75, RORA act 58
COc1cc(/C=N/NC(=O)c2cc(-c3ccc4c(c3)OCO4)n[nH]2)ccc1O	none (no result: SF-1 act, TNAP act DEA, RORA act, MT1-MMP txn act)
Cc1ccc(S(=O)(=O)N(C)c2ccc(C(=O)N3CCN(Cc4ccc5c(c4)OCO5)CC3)cc2)cc1	CD11b adhes inh 61 (no result: SF-1 act, TNAP act DEA, RORA act)
COc1ccc(Cn2c(SCc3ccccc3C)nc3cc(OC)c(OC)cc3c2=N)cc1	Mac1 fbg enh 135 (no result: SF-1 act, TNAP act DEA, RORA act, MT1-MMP txn act)
CN(c1ccc(C(=O)N2CCN(Cc3ccc4c(c3)OCO4)CC2)cc1)S(=O)(=O)c1ccccc1	none (no result: SF-1 act, TNAP act DEA, RORA act)
O=C(Nc1nnc(C23CC4CC(CC(C4)C2)C3)s1)c1ccco1	RORA act 91, MT1-MMP txn act 2 (no result: TNAP act DEA)
CCN(CC)C(=O)CCCOc1ccc(Cl)cc1Cl	RORA act 54
CCC(C)c1ccc(O)c(NC(=O)c2cccnc2)c1 (centres undefined)	none
Cc1ccc2c(c1)C(c1ccncc1)=NNC(c1ccc(C(C)C)cc1)=N2	none (no result: SF-1 act, TNAP act DEA, RORA act, MT1-MMP txn act)
O=C(Nc1nnc(CCc2ccccc2)s1)c1ccco1	RORA act 54
Cc1ccc(Nc2nnc(SCC(=O)NCCN3C(=O)CSC3=O)s2)cc1	none (no result: SF-1 act, TNAP act DEA, RORA act, MT1-MMP txn act)
O=C(Nc1ccc2c(c1)OCO2)c1cccs1	SF-1 act 61
COc1cccc(-c2nn(-c3ccccc3)cc2CO)c1	RORA act 62
CCOC(=O)c1sc(NC(=O)c2cc(-c3ccccc3C)nc3ccccc23)c(C#N)c1C	CD11b adhes inh 93 (no result: SF-1 act, TNAP act DEA, RORA act, MT1-MMP txn act)
N#Cc1nc(-c2ccc(OCc3ccccc3)cc2)oc1NCc1ccco1	none
O=C(Nc1ccc2c(c1)OCCO2)c1cccs1	none (no result: SF-1 act, TNAP act DEA, RORA act, MT1-MMP txn act)
Nc1nc(Nc2cccc(F)c2)nc2ccccc12	SF-1 act 67
O=C(Nc1nnc(Cc2ccccc2)s1)c1ccco1	none (no result: SF-1 act, TNAP act DEA, RORA act)
Cc1csc(NC(=O)c2ccoc2C)n1	SF-1 act 56
Cc1cc(Oc2ccc(C#N)cc2)nc(NCc2ccccc2)n1	none (no result: SF-1 act, TNAP act DEA, RORA act)
Clc1ccc(-c2nnc(N3CCCC3)nn2)cc1	RORA act 55 (no result: MT1-MMP txn act)
Cc1ccc(S(=O)(=O)N(C(=O)c2ccncc2)c2ccc(OC(=O)c3ccncc3)c3ccccc23)c(C)c1	CD11b adhes inh 72 (no result: SF-1 act, TNAP act DEA, RORA act, MT1-MMP txn act)
N#CCc1ccc(C(=O)c2ccccc2F)s1	none (no result: SF-1 act, TNAP act DEA, RORA act, MT1-MMP txn act)
COc1cccc(C(=O)/C=C/Nc2cc(C)ccc2O)c1	SF-1 act 56
Cc1ccc(OC(=O)c2ccc(S(=O)(=O)N(C)C)cc2)c(-n2nc3ccccc3n2)c1	none (no result: SF-1 act, TNAP act DEA, RORA act, MT1-MMP txn act)
Cc1ccc2cc3cc(C(=O)N(C)C4CCCCC4)oc3nc2c1	SF-1 act 77 (no result: CD11b adhes inh, Mac1 fbg enh)
